Data from ChEMBL document CHEMBL2202981, “Synthesis and cytotoxicity evaluation of highly functionalized pyranochromenes and pyranopyrans” (Bioorg Med Chem Lett, 2012).

Key:
Assay type in all cases: functional, cell-based; call rule not given here
A549 = assay: Cytotoxicity against human A549 cells by MTT assay
MCF7 = assay: Cytotoxicity against human MCF7 cells by MTT assay
Method in brief: (§1)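 MTT assay on four human tumour lines: A549 (alveolar adenocarcinoma epithelial), HeLa (cervical cancer), MDA-MB-231 and MCF7 (breast adenocarcinoma). Dose-response curves were plotted from absorbance data, and IC50 was calculated from them. Each value is the average of two independent experiments.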

HeLa = assay: Cytotoxicity against human HeLa cells by MTT assay; method in brief: as §1
MDA-MB-231 = assay: Cytotoxicity against human MDA-MB-231 cells by MTT assay; method in brief: as §1
[1] = Homo sapiens, A549, read-out: IC50
[2] = Homo sapiens, MCF7, read-out: IC50
[3] = Homo sapiens, HeLa, read-out: IC50
[4] = Homo sapiens, MDA-MB-231, read-out: IC50

Structure (SMILES)	IC50 (A549; a549)	IC50 (MCF7; mcf7)	IC50 (HeLa; hela)	IC50 (MDA-MB-231; mda-mb-231)	IC50 (A549; [1]) [µM]	IC50 (MCF7; [2]) [µM]	IC50 (HeLa; [3]) [µM]	IC50 (MDA-MB-231; [4]) [µM]
CCOC(=O)C1C(c2ccc(C#N)cc2)c2c(c3ccccc3oc2=O)OC1(O)C(F)(F)F (racemic)	Not Active	Not Active	Not Active	Not Active				
CCOC(=O)C1C(c2ccc(O)cc2)c2oc(CO)cc(=O)c2OC1(O)C(F)(F)F (racemic)	Not Active	Not Active	Not Active	Not Active				
CCOC(=O)C1C(c2ccc(OC)cc2)c2oc(CO)cc(=O)c2OC1(O)C(F)(F)F (racemic)	Not Active	Not Active	Not Active	Not Active				
CCOC(=O)C1C(c2ccc(OC)cc2)c2c(c3ccccc3oc2=O)OC1(O)C(F)(F)F (racemic)					82.4	71.7	11.2	2.2
COc1cccc2c1C(=O)c1c(O)c3c(c(O)c1C2=O)C[C@@](O)(C(=O)CO)C[C@@H]3O[C@H]1C[C@H](N)[C@H](O)[C@H](C)O1 [DOXORUBICIN]							< 1	< 1
CCOC(=O)C1C(c2ccc([N+](=O)[O-])cc2)c2c(c3cc(F)ccc3oc2=O)OC1(O)C(F)(F)F (racemic)	Not Active	Not Active	Not Active	Not Active				
CCOC(=O)C1C(c2cccnc2)c2c(c3ccccc3oc2=O)OC1(O)C(F)(F)F (racemic)	Not Active	Not Active	Not Active	Not Active				
CCOC(=O)C1C(c2ccc(O)c(OC)c2)c2c(c3ccccc3oc2=O)OC1(O)C(F)(F)F (racemic)	Not Active	Not Active	Not Active	Not Active				
CCOC(=O)C1C(c2ccc(O)cc2)c2c(c3cc(F)ccc3oc2=O)OC1(O)C(F)(F)F (racemic)					33.9	6.54	11.5	6.61
CCOC(=O)C1C(c2ccc(C(C)C)cc2)c2c(c3ccccc3oc2=O)OC1(O)C(F)(F)F (racemic)	Not Active	Not Active	Not Active	Not Active				
CCOC(=O)C1C(c2ccc(F)cc2)c2c(c3ccccc3oc2=O)OC1(O)C(F)(F)F (racemic)	Not Active					7.67	11	11.3
CCOC(=O)C1C(c2ccc(C#N)cc2)c2c(c3cc(F)ccc3oc2=O)OC1(O)C(F)(F)F (racemic)	Not Active	Not Active	Not Active	Not Active				
CCOC(=O)C1C(c2ccc(OC)c(OC)c2)c2c(c3ccccc3oc2=O)OC1(O)C(F)(F)F (racemic)					34.3	53.9	87	7.71
CCOC(=O)C1C(c2ccc(O)cc2)c2c(c3ccccc3oc2=O)OC1(O)C(F)(F)F (racemic)	Not Active	Not Active	Not Active	Not Active				
CCOC(=O)C1C(c2ccc(F)cc2)c2c(c3cc(F)ccc3oc2=O)OC1(O)C(F)(F)F (racemic)	Not Active	Not Active	Not Active	Not Active				
CCOC(=O)C1C(c2ccc(C)cc2)c2oc(CO)cc(=O)c2OC1(O)C(F)(F)F (racemic)	Not Active	Not Active	Not Active	Not Active				
